RBBP9 inhibitor: human RBBP9 inhibitors, primary screen, biochemical, fluorescence polarization, FP-Rh probe, HTS. Serine hydrolase RBBP9 (Homo sapiens), O75884. recombinant RBBP9. inhibition, % at 7.94 µM. 220,000 compounds, 0.2% hits. AID 1515, 2009;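 active = inhibition above the campaign mean of all tested compounds plus 3 SD, cut at about 14% in these data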;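 note: plate controls were DMSO wells with RBBP9 for no effect and wells lacking RBBP9 protein for full effect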
Target sequence (O75884 whole entry, looked up): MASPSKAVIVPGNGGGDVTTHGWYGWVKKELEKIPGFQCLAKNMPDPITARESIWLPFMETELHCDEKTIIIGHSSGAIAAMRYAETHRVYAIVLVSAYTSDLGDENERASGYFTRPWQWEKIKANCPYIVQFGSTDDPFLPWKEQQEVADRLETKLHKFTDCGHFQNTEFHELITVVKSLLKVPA
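Measured by – fluorescence polarization · Test system – RBBP9 protein · Input – 2.5 µM RBBP9 dispensing solution, before mixing · Measure – percent inhibition from mP, scaled between DMSO and no-protein wells · Benchmarks – DMSO-treated enzyme wells and wells lacking RBBP9 · Times – preincubation 30 min plus labeling 45 min at 25 °C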
Runt-SMMHC FRET: inhibitors of RUNX1 Runt–CBFb-SMMHC binding, primary screen, biochemical, FRET, Cerulean-Runt, Venus-CBFb-SMMHC, uHTS; inhibition, % at 20 µM; 220,000 compounds, 0.74% hits; Cerulean-Runt/Venus-CBFb-SMMHC FRET ratio 530/480, 1 h; Runt-related transcription factor 1 (Homo sapiens) + Core-binding factor subunit beta …; AID 1434, 2008;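 active = mean inhibition across duplicate retests at 20 µM reaching about 50%, limit read from the data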;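 note: 0% = DMSO wells and 100% = wells with excess untagged CBFb-SMMHC; inhibitors lower the FRET ratio by blocking Runt binding to CBFb-SMMHC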
Runt-CBFb FRET: inhibitors of RUNX1 Runt–CBFb binding, primary screen, biochemical, FRET, Cerulean-Runt, Venus-CBFb, uHTS | Runt-related transcription factor 1 (Homo sapiens) + Core-binding factor subunit beta … | Cerulean-Runt/Venus-CBFb FRET ratio 530/480, 1 h | 220,000 compounds, 0.46% hits | inhibition, % at 20 µM;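 active = inhibition over about 50% at 20 µM in the single-dose screen, limit read from the data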;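 note: 0% = DMSO wells and 100% = excess unlabeled CBFb competitor control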
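Doses: 20 µM compound in 1% DMSO | Material: Cerulean-labeled Runt domain protein | Amount: Each fluorescent fusion protein 100 nM | Schedule: Two 1 h room-temperature incubations shielded from light | Measured by: FRET fluorescence | Evaluation: Loss of energy transfer signal | Controls: Unlabeled CBFb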
PfM18AAP inh-1: PfM18AAP inhibitors, malaria aminopeptidase, primary screen, biochemical, QFRET, recombinant enzyme; H-Glu-NHMec fluorogenic cleavage; M18 aspartyl aminopeptidase (Plasmodium falciparum 3D7); inhibition, % at 7.35 µM; 290,000 compounds, 1.2% hits;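 active = inhibition above the campaign mean inhibition over all tested compounds plus 3 SD, cut at about 28% in these data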;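 note: 0% = plate median of test compound wells and 100% = 2 mM ZnCl2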
RanGTP-Impb inh: inhibitors of RanGTP-importin-beta interaction, primary screen, biochemical, FRET, CFP-Ran, YFP-importin-beta, homogeneous. Ran GTPase (GTP-bound) - importin-beta complex. cell-free CFP-Ran/YFP-importin-beta FRET ratio. inhibition, % (test concentration not listed). 300,000 compounds, 1.1% hits;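 active = more than half of the replicate wells show a fall in the fluorescence ratio signal beyond about 16%, limit read from the data, passing the limit was not always enough; inconclusive = exactly half of the replicate wells pass the set limit; inactive = fewer than half of replicates pass the limit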;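 note: 0% = DMSO wells and 100% = Ran loaded with GDP instead of GTP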
Hck-Nef inh: inhibitors of Nef-activated human Hck kinase, primary screen, biochemical, Z-Lyte FRET, 384-well, Hck-YEEI; Tyrosine-protein kinase HCK (Homo sapiens), P08631; Recombinant Hck-YEEI plus Nef, Z-Lyte FRET kinase assay; 220,000 compounds, 0.68% hits; inhibition, % at 20 µM;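 active = Hck-Nef kinase inhibition above about 50%, limit read from the data; inactive = inhibition below that limit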;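 note: 0% = DMSO with Hck plus Nef and 100% = Hck alone without Nef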
Target sequence (P08631 whole entry, looked up): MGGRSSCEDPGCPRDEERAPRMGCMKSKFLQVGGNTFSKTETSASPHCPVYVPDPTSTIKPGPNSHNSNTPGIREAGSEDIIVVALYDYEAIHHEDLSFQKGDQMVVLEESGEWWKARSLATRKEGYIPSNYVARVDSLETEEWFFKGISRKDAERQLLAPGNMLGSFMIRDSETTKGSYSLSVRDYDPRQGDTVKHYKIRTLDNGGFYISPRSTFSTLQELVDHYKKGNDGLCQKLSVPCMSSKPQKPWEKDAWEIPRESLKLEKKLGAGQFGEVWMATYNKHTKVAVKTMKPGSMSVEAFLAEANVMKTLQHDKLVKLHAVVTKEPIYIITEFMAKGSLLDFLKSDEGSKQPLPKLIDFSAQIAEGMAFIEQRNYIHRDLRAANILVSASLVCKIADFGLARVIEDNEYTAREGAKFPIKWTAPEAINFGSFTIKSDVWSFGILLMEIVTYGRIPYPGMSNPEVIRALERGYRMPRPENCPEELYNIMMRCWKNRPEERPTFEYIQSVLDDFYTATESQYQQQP
PfM18AAP inh-2: PfM18AAP inhibitors, malaria aminopeptidase, confirmation, biochemical, QFRET, recombinant enzyme, triplicate | shares compounds with PfM18AAP inh-1 | H-Glu-NHMec fluorogenic cleavage | inhibition, % at 7.35 µM | 2,400 compounds, 28% hits | AID 2170, 2009;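 active = mean inhibition over replicate wells above the hit cutoff set for the earlier primary screen, cut at about 29% in these data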;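 note: 0% = median of test compound wells and 100% = 2 mM ZnCl2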
CTSL1 counter: cathepsin L1 inhibitors, retest, confirmation, counter-screen for PFM18AAP inhibitor project, biochemical, QFRET, triplicate; shares compounds with PfM18AAP inh-1; 2,400 tested, under 10 active; inhibition, % at 5.96 µM; purified cathepsin L1, Z-Leu-Arg-MCA fluorescence;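 active = average inhibition across replicates above the hit cutoff set in the earlier primary screen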;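 note: 0% = median of test compound wells and 100% = Z-Phe-Ala-diazomethylketone 1 µM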
Active calls of the source: *; ? = inconclusive; . = not tested or not shown. Rows were chosen to be rich in hits. Some 2.9% of all compounds tested hit in one or more screens of this group.

SMILES	RBBP9 inhibitor	Runt-SMMHC FRET	Runt-CBFb FRET	PfM18AAP inh-1	RanGTP-Impb inh	Hck-Nef inh	PfM18AAP inh-2	CTSL1 counter
Clc1cc(Cl)cc(Nc2ncn[nH]2)c1	-5.1	4.4	-0.2	44.7*	2.4	25.9	36.0*	-3.5
Nc1c(C(=O)c2ccccc2)sc2nsc(SCCN3CCOCC3)c12	4.2	-194.9	-5.3	27.2	-78.4	-30.4	.	.
O=C(CCN1C(=O)/C(=C/c2ccco2)SC1=S)Nc1ccc(O)cc1C(=O)O	.	.	.	6.7	-5.3	.	.	.
O=C(CSc1n[nH]c(-c2cccs2)n1)NCCc1ccccc1	.	.	.	.	0.0	.	.	.
Cc1ccc(S(=O)(=O)N2CCOC2CNC(=O)C(=O)NCc2ccc(Cl)cc2)cc1 (stereo unspecified)	.	.	.	-3.5	-1.0	.	.	.
COc1cc([N+](=O)[O-])ccc1NC(=O)Nn1cnnc1	.	.	.	84.2*	-2.7	.	80.7*	0.8
Cc1nc2ccccn2c1C(=O)NNC(=O)Nc1cccc(C(F)(F)F)c1	.	.	.	64.3*	4.9	.	33.4*	7.8
Cc1cccc(C(=O)Nc2ccc(C(=O)N/N=C/c3ccc(C)o3)cc2)c1	.	.	.	41.8*	-3.2	.	-31.3	3.0
CCOC(=O)C1Nc2ccc(C(=O)O)cc2C2C=CCC12 (stereo unspecified)	.	.	.	6.0	-5.2	.	.	.
CCOC(=O)c1cc(C(=O)Nc2sc3c(c2C#N)CCCC3)nn1C	.	.	.	37.4*	1.8	.	-38.7	-3.8
COc1ccccc1CNS(=O)(=O)c1cc(-c2cc(C)no2)ccc1C(C)C	.	.	.	-1.5	2.7	.	.	.
COc1ccc(C2CC(=O)N(C)c3ccccc3S2)cc1 (stereo unspecified)	-9.4	-2.1	-1.6	-6.6	?	25.6	.	.
CC1CCN(c2ccc(/C=N\Nc3nncn3N)cc2[N+](=O)[O-])CC1	-11.4	2.8	-3.1	52.8*	.	1.3	-18.2	-3.6
O=C(CCC(=O)N1CCN(c2ccc(O)cc2)CC1)c1ccc(Br)cc1	0.7	-5.5	43.0	42.2*	6.2	10.6	-19.3	2.4
Cc1ccc(NC(=O)c2sc3nc(N4CCOCC4)c4c(c3c2N)CC(C)(C)OC4)cc1	.	.	.	38.6*	2.9	.	-55.1	2.3
CCc1c(C)sc(NC(=O)c2noc(C)c2[N+](=O)[O-])c1C#N	-1.7	0.8	22.8	36.7*	1.2	3.8	-36.5	-2.9
COCCSc1ccccc1C(=O)NCCCn1ccnc1	6.3	-1.1	3.6	35.8*	1.2	0.5	-25.0	-1.2
CCOc1cc(C2NC(=O)NC2=O)ccc1O (stereo unspecified)	.	.	.	34.7*	-1.6	.	-41.9	-4.9
COc1ccc(CC(=O)NCc2n[nH]c(=S)n2-c2cccc(C)c2)cc1	-7.8	10.4	4.8	40.0*	-2.6	26.9	-16.6	2.6
C/C(=N\NC(=O)c1nnn(-c2nonc2N)c1CN1CCCCC1)c1ccccc1O	.	.	.	4.2	2.9	.	.	.
O=c1cc(N2CCN(c3ccc(F)cc3)CC2)[nH]c(=O)n1Cc1ccc(F)cc1	-3.8	1.8	-0.3	4.4	5.4	3.9	.	.
CC(C)(O)C#Cc1ccc(C(=O)N2CCN(c3ccc(Cl)cc3)CC2)cc1	4.3	1.6	.	-6.2	?	20.1	.	.
COc1ccc(S(=O)(=O)N2CCN(CC(=O)c3ccc(O)c(O)c3)CC2)cc1	.	.	.	71.6*	-2.1	.	40.6*	0.0
Nc1nc(Sc2ccc([N+](=O)[O-])cc2[N+](=O)[O-])n[nH]1	-4.2	-0.8	3.6	56.6*	-3.0	4.5	56.2*	1.1
CC1(C)Cc2c(c(N3CCOCC3)nc3sc(C(=O)Nc4ccc(Cl)cc4)c(N)c23)CO1	.	.	.	40.0*	4.6	.	0.2	-7.3
SMILES	RBBP9 inhibitor	Runt-SMMHC FRET	Runt-CBFb FRET	PfM18AAP inh-1	RanGTP-Impb inh	Hck-Nef inh	PfM18AAP inh-2	CTSL1 counter
COC(=O)C1=CN(c2ccc(F)cc2)C=C(C(=O)OC)C1c1ccc([N+](=O)[O-])cc1	.	.	.	-3.4	0.2	.	.	.
CCOC(=O)c1cncc(O)c1	-7.7	-2.5	1.0	-9.4	2.6	2.9	.	.
NNc1ncnc2c1cnn2-c1ccccc1	-15.7	-6.8	3.2	36.0*	-1.8	2.7	-3.1	-0.9
CCc1noc(C)c1C(=O)OC(C)C(=O)Nc1ccccc1OC (stereo unspecified)	.	.	.	.	-2.6	.	.	.
CCN1/C(=C\C(=S)Nc2ccccc2)Sc2ccccc21	11.5	.	.	40.9*	-2.1	18.1	15.3	1.6
O=C(c1ccc(Cl)cc1)c1c[nH]cc1-c1ccccc1	7.3	2.5	-0.3	36.7*	-5.1	9.4	-43.0	1.0
O=c1c2c([N+](=O)[O-])cc([N+](=O)[O-])cc2nc2ccccn12	.	.	.	12.1	-3.3	.	.	.
CCOC(=O)C1=C(C)OC(N)=C(C#N)C1c1cc(OC)c2c(c1)OCO2 (stereo unspecified)	-1.9	1.2	-0.6	3.2	0.5	2.9	.	.
Cc1ccc(/C=C2/SC(=S)N(C3CCCCC3)C2=O)o1	.	.	.	23.8	1.6	.	.	.
CC1C(=O)N2CCCc3cc(NC(=O)c4ccccc4C(F)(F)F)cc1c32 (stereo unspecified)	.	.	.	.	2.7	.	.	.
FC(F)Oc1ccc(/C=N/n2c(Cc3ccc(Br)cc3)n[nH]c2=S)cc1	.	.	.	46.1*	4.0	.	-4.7	-0.2
CCc1c(C)sc(NC(=O)c2ccco2)c1C#N	.	.	.	10.6	2.7	.	.	.
CCN1CCN(C(=S)c2ccc(OCC(=O)NCc3ccccc3)cc2)CC1	-1.3	31.7	49.8	38.6*	-1.9	17.4	-7.4	3.2
COc1ccc2nc(Nc3sc4c(c3C(N)=O)CCCC4)sc2c1	-4.3	67.3*	45.2	42.2*	.	5.5	-23.9	-4.5
CCN(CCCNC(=O)C1CCCN(S(=O)(=O)CC)C1)c1cccc(C)c1 (stereo unspecified)	-7.7	-9.3	7.0	47.3*	-4.1	2.3	-39.6	-2.9
O=C(Cc1ccccc1)NCC(=O)OCC(=O)c1cccc([N+](=O)[O-])c1	3.2	3.7	1.6	5.5	0.4	-1.0	.	.
